{
  "source": "ChEMBL document CHEMBL3124870",
  "about": "“Discovery and characterization of potent thiazoles versus methicillin- and vancomycin-resistant Staphylococcus aureus” (J Med Chem, 2014)",
  "key": {"[1]": {"tested_on": "Staphylococcus aureus", "assay": "Antibacterial activity against vancomycin-resistant Staphylococcus aureus assessed as inhibition of visible growth by broth microdilution method", "type": "functional"}, "[2]": {"tested_on": "Staphylococcus aureus", "assay": "Antibacterial activity against methicillin-resistant Staphylococcus aureus USA1100 assessed as inhibition of visible growth by broth microdilution method", "type": "functional"}, "[3]": {"tested_on": "Staphylococcus aureus", "assay": "Antibacterial activity against methicillin-resistant Staphylococcus aureus USA1000 assessed as inhibition of visible growth by broth microdilution method", "type": "functional"}, "[4]": {"tested_on": "Staphylococcus aureus", "assay": "Antibacterial activity against methicillin-resistant Staphylococcus aureus USA800 assessed as inhibition of visible growth by broth microdilution method", "type": "functional"}, "[5]": {"tested_on": "Staphylococcus aureus", "assay": "Antibacterial activity against methicillin-resistant Staphylococcus aureus USA700 assessed as inhibition of visible growth by broth microdilution method", "type": "functional"}, "[6]": {"tested_on": "Staphylococcus aureus", "assay": "Antibacterial activity against methicillin-resistant Staphylococcus aureus USA500 assessed as inhibition of visible growth by broth microdilution method", "type": "functional"}, "[7]": {"tested_on": "Staphylococcus aureus", "assay": "Antibacterial activity against methicillin-resistant Staphylococcus aureus USA300 assessed as inhibition of visible growth by broth microdilution method", "type": "functional"}, "[8]": {"tested_on": "Staphylococcus aureus", "assay": "Antibacterial activity against methicillin-resistant Staphylococcus aureus USA200 assessed as inhibition of visible growth by broth microdilution method", "type": "functional"}, "[9]": {"tested_on": "Staphylococcus aureus", "assay": "Antibacterial activity against methicillin-resistant Staphylococcus aureus USA100 assessed as inhibition of visible growth by broth microdilution method", "type": "functional"}, "[10]": {"tested_on": "Staphylococcus aureus", "assay": "Antibacterial activity against methicillin-resistant Staphylococcus aureus NRS194 assessed as inhibition of visible growth by broth microdilution method", "type": "functional"}, "[11]": {"tested_on": "Staphylococcus aureus", "assay": "Antibacterial activity against methicillin-resistant Staphylococcus aureus USA400 assessed as inhibition of visible growth by broth microdilution method", "type": "functional"}, "[12]": {"tested_on": "Staphylococcus aureus", "assay": "Antibacterial activity against methicillin-resistant Staphylococcus aureus NRS119 assessed as inhibition of visible growth by broth microdilution method", "type": "functional"}, "[13]": {"tested_on": "Staphylococcus aureus", "assay": "Antibacterial activity against methicillin-resistant Staphylococcus aureus NRS108 assessed as inhibition of visible growth by broth microdilution method", "type": "functional"}, "[14]": {"tested_on": "Staphylococcus aureus", "assay": "Antibacterial activity against methicillin-resistant Staphylococcus aureus NRS107 assessed as inhibition of visible growth by broth microdilution method", "type": "functional"}, "[15]": {"tested_on": "Staphylococcus aureus", "assay": "Antibacterial activity against vancomycin-intermediate Staphylococcus aureus LIM 3 assessed as inhibition of visible growth by broth microdilution method", "type": "functional"}, "[16]": {"tested_on": "Staphylococcus aureus", "assay": "Antibacterial activity against vancomycin-intermediate Staphylococcus aureus HIP07256 assessed as inhibition of visible growth by broth microdilution method", "type": "functional"}, "[17]": {"tested_on": "Staphylococcus aureus", "assay": "Antibacterial activity against vancomycin-intermediate Staphylococcus aureus ATCC 700699 assessed as inhibition of visible growth by broth microdilution method", "type": "functional"}, "[18]": {"tested_on": "Staphylococcus aureus", "assay": "Antibacterial activity against methicillin-resistant Staphylococcus aureus ATCC 43300 assessed as inhibition of visible growth by broth microdilution method", "type": "functional"}, "[19]": {"tested_on": "Liver microsome", "assay": "Half life in human liver microsomes by LC-MS/MS analysis", "type": "ADME"}, "[20]": {"tested_on": "MDCK", "assay": "Efflux ratio of apparent permeability from basolateral to apical side over apical to basolateral side in MDCK cells expressing MDR1 for 2 hrs by LC-MS/MS analysis", "type": "ADME, cell-based, Canis lupus familiaris", "conditions": "dog", "in_short": "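Madin-Darby canine kidney cells transfected to overexpress MDR1 (P-glycoprotein 1). Apparent permeability (Papp, cm/sec) was measured in both the apical-to-basolateral and basolateral-to-apical directions. The efflux ratio was taken as Papp(B→A)/Papp(A→B).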"}, "[21]": {"tested_on": "MDCK", "assay": "Apparent permeability from apical to basolateral side in MDCK cells expressing MDR1 for 2 hrs by LC-MS/MS analysis", "type": "ADME, cell-based, Canis lupus familiaris", "conditions": "dog"}, "[22]": {"tested_on": "MDCK", "assay": "Apparent permeability from basolateral to apical side in MDCK cells expressing MDR1 for 2 hrs by LC-MS/MS analysis", "type": "ADME, cell-based, Canis lupus familiaris", "conditions": "dog"}, "[23]": {"tested_on": "Caco-2", "assay": "Efflux ratio of apparent permeability from basolateral to apical side over apical to basolateral side in human Caco2 cells at 10 microM for 2 hrs by LC-MS/MS analysis", "type": "ADME, cell-based", "conditions": "caco-2, 2 h", "in_short": "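Caco-2 monolayer permeability was run under slightly acidic conditions, with the compound at 10 μM. Transfer was measured in the apical-to-basolateral and basolateral-to-apical directions. The efflux ratio was taken as B→A over A→B permeability.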"}, "[24]": {"assay": "Aqueous solubility of compound in phosphate buffer assessed as solubility limit after 2 hrs by turbidity analysis", "type": "physicochemical"}, "[25]": {"tested_on": "Caco-2", "assay": "Apparent permeability across basolateral to apical to side in human Caco2 cells at 10 microM for 2 hrs by LC-MS/MS analysis", "type": "ADME, cell-based", "conditions": "caco-2, 2 h"}, "[26]": {"tested_on": "HeLa", "assay": "Cytotoxicity against human HeLa cells assessed as cell viability at 11 ug/ml by MTS assay", "type": "cell-based"}, "[27]": {"tested_on": "Staphylococcus aureus", "assay": "Bactericidal activity against methicillin-resistant Staphylococcus aureus USA300 assessed as time required to complete elimination of bacteria by 3-log10 by time-kill assay", "type": "functional", "in_short": "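Viable counts (CFU) followed over a 12-hour window; endpoint is a 3-log10 fall in CFU.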"}},
  "data": [
    {"smiles": "CCCCc1ccc(-c2nc(C)c(/C(C)=N/NC(=N)N)s2)cc1", "values": [
      {"measurement": "MIC", "setting": "[1]", "result": 1.4, "unit": "mg/L"},
      {"measurement": "MIC", "setting": "[2]", "result": 2.8, "unit": "mg/L"},
      {"measurement": "MIC", "setting": "[3]", "result": 1.4, "unit": "mg/L"},
      {"measurement": "MIC", "setting": "[4]", "result": 2.3, "unit": "mg/L"},
      {"measurement": "MIC", "setting": "[5]", "result": 1.8, "unit": "mg/L"},
      {"measurement": "MIC", "setting": "[6]", "result": 1.4, "unit": "mg/L"},
      {"measurement": "MIC", "setting": "[7]", "result": 1.4, "unit": "mg/L"},
      {"measurement": "MIC", "setting": "[8]", "result": 2.8, "unit": "mg/L"},
      {"measurement": "MIC", "setting": "[9]", "result": 5.5, "unit": "mg/L"},
      {"measurement": "MIC", "setting": "[10]", "result": 1.4, "unit": "mg/L"},
      {"measurement": "MIC", "setting": "[11]", "result": 1.4, "unit": "mg/L"},
      {"measurement": "MIC", "setting": "[12]", "result": 1.4, "unit": "mg/L"},
      {"measurement": "MIC", "setting": "[13]", "result": 1.4, "unit": "mg/L"},
      {"measurement": "MIC", "setting": "[14]", "result": 1.4, "unit": "mg/L"},
      {"measurement": "MIC", "setting": "[15]", "result": 1.4, "unit": "mg/L"},
      {"measurement": "MIC", "setting": "[16]", "result": 1.4, "unit": "mg/L"},
      {"measurement": "MIC", "setting": "[17]", "result": 1.4, "unit": "mg/L"},
      {"measurement": "MIC", "setting": "[18]", "result": 2.8, "unit": "mg/L"},
      {"measurement": "t1/2", "setting": "[19]", "result": 28.8, "unit": "min"},
      {"measurement": "Ratio", "setting": "[20]", "result": 5},
      {"measurement": "Papp", "setting": "[21]", "result": 7, "unit": "nm/s"},
      {"measurement": "Papp", "setting": "[22]", "result": 36, "unit": "nm/s"},
      {"measurement": "Ratio", "setting": "[23]", "result": "> 2"},
      {"measurement": "solubility kinetic at 2 h", "setting": "[24]", "result": 62.6, "unit": "µM"},
      {"measurement": "Papp", "setting": "[25]", "result": 22, "unit": "nm/s"},
      {"measurement": "Activity", "setting": "[26]", "result": "Non-toxic"},
      {"measurement": "Time", "setting": "[27]", "result": 2, "unit": "h"}
    ]}
  ]
}
